Calls of active or inactive are those of the source.
Columns and labels:
[1] = test system: K562; assay: Effect on FERMT2 gene expression in human K562 cells assessed as change in mRNA transcript expression at 10 nM after 48 hrs by DNA microarray analysis relative to control; format: functional
Method in brief: (§1)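 Transcripts were profiled on Affymetrix GeneChip Human Gene 1.0 ST arrays in K562 cells treated at 10 nM. Treated cells were collected at 6, 12, 24 and 48 h; untreated controls were collected at 48 h. Transcripts changed at least twofold versus control were scored.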

[2] = test system: K562; assay: Effect on BAMBI gene expression in human K562 cells assessed as change in mRNA transcript expression at 10 nM after 48 hrs by DNA microarray analysis relative to control; format: functional; method in brief: as §1
[3] = test system: K562; assay: Effect on CD226 gene expression in human K562 cells assessed as change in mRNA transcript expression at 10 nM after 48 hrs by DNA microarray analysis relative to control; format: functional; method in brief: as §1
[4] = test system: K562; assay: Effect on HIST2H2B gene expression in human K562 cells assessed as change in mRNA transcript expression at 10 nM after 48 hrs by DNA microarray analysis relative to control; format: functional
Method in brief: (§2)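 K562 CML cells (b3a2 Bcr-Abl) in standard ATCC-recommended culture, exposed once to 10 nM conjugate and harvested at 48 h. Untreated controls were also collected at 48 h. Transcripts were profiled on Human Gene 1.0 ST whole-genome oligonucleotide arrays, and each treated level was expressed relative to the untreated control, with a cutoff of at least twofold change.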

[5] = test system: K562; assay: Induction of apoptosis in human K562 cells assessed as non-viable necrotic cells at 250 nM after 48 hrs by annexin-V FITC and propidium iodide staining-based FACS analysis; format: functional
Method in brief: (§3)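 Treated K562 cells […] stained with Annexin V-FITC/propidium iodide. Apoptosis was scored by two-dimensional flow cytometry at a core FACS facility.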

[6] = test system: K562; assay: Effect on CLCA1 gene expression in human K562 cells assessed as change in mRNA transcript expression at 10 nM after 48 hrs by DNA microarray analysis relative to control; format: functional; method in brief: as §1
[7] = test system: K562; assay: Effect on HIST1H2BH gene expression in human K562 cells assessed as change in mRNA transcript expression at 10 nM after 48 hrs by DNA microarray analysis relative to control; format: functional; method in brief: as §1
[8] = test system: K562; assay: Cell cycle arrest in human K562 cells assessed as increase in accumulation at G2/M phase at 125 to 250 nM after 48 hrs propidium iodide staining-based FACS analysis; format: functional
Method in brief: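 K562 cells, from ATCC and kept under ATCC-recommended conditions, were treated for 48 h and pelleted at 200g for 5 min. They were resuspended in PBS, fixed with prechilled 70% ethanol and stained with propidium iodide at 50 µg/mL. DNA content was read by flow cytometry to assign the G0–G1, S and G2–M fractions; sub-2C DNA content was taken as apoptosis.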

[9] = test system: K562; assay: Effect on HIST1H1C gene expression in human K562 cells assessed as change in mRNA transcript expression at 10 nM after 48 hrs by DNA microarray analysis relative to control; format: functional; method in brief: as §1
[10] = test system: histone H4c gene fragment DNA (human); assay: Binding affinity to 5'-ACGCCA-3' sequence of 223 bp human histone H4c gene fragment DNA assessed as DNA alkylating activity at 5 to 100 nM after 15 hrs by PAGE
[11] = test system: K562; assay: Effect on RHD/RHCE gene expression in human K562 cells assessed as change in mRNA transcript expression at 10 nM after 48 hrs by DNA microarray analysis relative to control; format: functional; method in brief: as §2
[12] = test system: K562; assay: Effect on HIST1H1E gene expression in human K562 cells assessed as change in mRNA transcript expression at 10 nM after 48 hrs by DNA microarray analysis relative to control; format: functional; method in brief: as §1
[13] = test system: K562; assay: Induction of apoptosis in human K562 cells assessed as early apoptotic cells at 250 nM after 48 hrs by annexin-V FITC and propidium iodide staining-based FACS analysis; format: functional; method in brief: as §3
[14] = test system: K562; assay: Downregulation of histone H4E mRNA expression in human K562 cells at 125 nM after 48 hrs by real-time PCR analysis; format: functional, cell-based
Method in brief: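 K562 cells were treated for 48 h, and H4c and H4e mRNA were measured by one-step real-time RT-PCR. Reverse transcription ran at 50 °C for 10 min, then hot-start activation at 95 °C for 15 min. Cycling was 45 cycles of 95 °C 15 s, 55 °C 30 s and 72 °C 30 s. Levels were normalized to GAPDH mRNA; error bars are SD.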

[15] = test system: K562; assay: Effect on INPP1 gene expression in human K562 cells assessed as change in mRNA transcript expression at 10 nM after 48 hrs by DNA microarray analysis relative to control; format: functional; method in brief: as §2
[16] = test system: K562; assay: Cytotoxicity against human K562 cells by MTS assay; format: functional, cell-based
Method in brief: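 Proliferation of K562 cells (ATCC, standard culture) was read as mitochondrial conversion of the MTS tetrazolium to formazan, using the CellTiter 96 Aqueous One reagent. EC50 was derived from these readings.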

[17] = test system: K562; assay: Effect on PRF1 gene expression in human K562 cells assessed as change in mRNA transcript expression at 10 nM after 48 hrs by DNA microarray analysis relative to control; format: functional; method in brief: as §2
[18] = test system: K562; assay: Effect on PSMB6 gene expression in human K562 cells assessed as change in mRNA transcript expression at 10 nM after 48 hrs by DNA microarray analysis relative to control; format: functional; method in brief: as §2
[19] = test system: K562; assay: Effect on HIST1H3B gene expression in human K562 cells assessed as change in mRNA transcript expression at 10 nM after 48 hrs by DNA microarray analysis relative to control; format: functional; method in brief: as §1
[20] = test system: K562; assay: Induction of apoptosis in human K562 cells assessed as non-viable necrotic cells at 125 nM after 48 hrs by annexin-V FITC and propidium iodide staining-based FACS analysis; format: functional
Method in brief: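 K562 cells were exposed to conjugate in culture medium for 48 h, then stained with annexin V-FITC plus propidium iodide. Cell populations were quantified by flow cytometry.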

[21] = test system: K562; assay: Effect on RNU5E gene expression in human K562 cells assessed as change in mRNA transcript expression at 10 nM after 48 hrs by DNA microarray analysis relative to control; format: functional; method in brief: as §2
[22] = test system: K562; assay: Effect on PRG2 gene expression in human K562 cells assessed as change in mRNA transcript expression at 10 nM after 48 hrs by DNA microarray analysis relative to control; format: functional; method in brief: as §2
[23] = test system: K562; assay: Effect on HIST1H4C gene expression in human K562 cells assessed as down-regulation of mRNA transcript expression at 10 nM after 48 hrs by DNA microarray analysis relative to control; format: functional; method in brief: as §1
[24] = test system: K562; assay: Effect on HIST1H4B gene expression in human K562 cells assessed as down-regulation of mRNA transcript expression at 10 nM after 48 hrs by DNA microarray analysis relative to control; format: functional; method in brief: as §1
[25] = test system: K562; assay: Effect on LOC10012 gene expression in human K562 cells assessed as change in mRNA transcript expression at 10 nM after 48 hrs by DNA microarray analysis relative to control; format: functional; method in brief: as §2
[26] = test system: K562; assay: Effect on C3 gene expression in human K562 cells assessed as change in mRNA transcript expression at 10 nM after 48 hrs by DNA microarray analysis relative to control; format: functional; method in brief: as §1

Structure (SMILES): CC(=O)Nc1cn(C)c(C(=O)Nc2cn(C)c(C(=O)NCCC(=O)Nc3cn(C)c(C(=O)NCCCC(=O)Nc4cc(C(=O)Nc5cn(C)c(C(=O)Nc6ccc7[nH]c(C(=O)N8CC(CCl)c9c8cc(O)c8ccccc98)cc7c6)n5)n(C)c4)n3)n2)n1 (stereo unspecified)
- fold change (FC) [1]: >=2
- fold change (FC) [2]: >=2
- fold change (FC) [3]: >=2
- fold change (FC) [4]: >=2
- Activity [5]: 2.58%
- fold change (FC) [6]: >=2
- fold change (FC) [7]: >=2
- Activity [8]: Active
- fold change (FC) [9]: >=2
- Activity [10]: Active
- fold change (FC) [11]: >=2
- fold change (FC) [12]: >=2
- Activity [13]: 17.1%
- Activity [14]: Active
- fold change (FC) [15]: >=2
- EC50 [16]: 97 nM
- fold change (FC) [17]: >=2
- fold change (FC) [18]: >=2
- fold change (FC) [19]: >=2
- Activity [20]: 2.07%
- fold change (FC) [21]: >=2
- fold change (FC) [22]: >=2
- fold change (FC) [23]: 2.86
- fold change (FC) [24]: 3.91
- fold change (FC) [25]: >=2
- fold change (FC) [26]: >=2
